Test results published in ChEMBL document CHEMBL3286209, “Synthesis and biological activities of novel pleuromutilin derivatives with a substituted thiadiazole moiety as potent drug-resistant bacteria inhibitors” (J Med Chem, 2014).
Values after ≈ are worked out from the molar mass of the structure shown.

Columns and labels:
[1] = Mean residence time in Sprague-Dawley rat at 15 mg/kg, po; type: ADME, organism-based; set-up: dose 15 mg/kg, route oral; settings: in vivo
In short: (§1)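 Male SD rats, 220−250 g, 6−8 weeks old, n = 3, fasted overnight and for 6 h after dosing. Dosed in 5% Tween in water, 5 mg/kg iv or 15 mg/kg po. Serial retrobulbar blood samples into EDTA-K₂ tubes; plasma levels by HPLC. Parameters from mean plasma concentration by noncompartmental analysis.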

[2] = Elimination half life in Sprague-Dawley rat at 5 mg/kg, iv; type: ADME, organism-based; set-up: dose 5 mg/kg, route intravenous; settings: in vivo, read-out: beta t1/2 (converted); in short: as §1
[3] = system: Escherichia coli; assay: Antibacterial activity against Escherichia coli after 48 hrs by agar dilution method; type: functional
In short: (§2)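 Agar dilution per NCCLS on Mueller–Hinton agar; compound in DMSO/water, 2-fold serial dilutions in distilled water, 2 mL dilution mixed into 18 mL hot agar. Clinical isolates from blood slants, adjusted to about 10⁵−10⁶ cfu/mL in 0.90% saline; 10 μL spotted. Incubated 36.5 °C for 48 h; MIC = lowest concentration giving complete growth inhibition. Triplicate runs.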

[4] = system: Staphylococcus epidermidis; assay: Antibacterial activity against methicillin-resistant Staphylococcus epidermidis after 48 hrs by agar dilution method; type: functional
In short: (§3)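 Agar dilution per NCCLS using clinical isolates. Compound DMSO/water solutions are 2-fold serially diluted in water, then mixed 1:10 into hot Mueller–Hinton agar. Inocula come from blood slants, adjusted to about 10⁵−10⁶ cfu/mL in 0.90% saline, and spotted at 10 μL. Plates incubated at 36.5 °C for 48 h. MIC is the lowest concentration giving complete growth inhibition. Run in triplicate at pH 7.40.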

[5] = system: Rattus norvegicus; assay: Volume of distribution at steady state in Sprague-Dawley rat at 15 mg/kg, po; type: ADME, organism-based; set-up: dose 15 mg/kg, route oral; settings: in vivo; in short: as §1
[6] = Volume of distribution at steady state in Sprague-Dawley rat at 5 mg/kg, iv; type: ADME, organism-based; set-up: dose 5 mg/kg, route intravenous; settings: in vivo, read-out: Vdss; in short: as §1
[7] = Elimination half life in Sprague-Dawley rat at 15 mg/kg, po; type: ADME, organism-based; set-up: dose 15 mg/kg, route oral; settings: in vivo, read-out: beta t1/2 (converted); in short: as §1
[8] = system: Escherichia coli; assay: Antibacterial activity against Escherichia coli at 320 ug/ml after 24 hrs by Oxford cup assay; type: functional; settings: read-out: IZ
In short: (§4)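 Oxford cup diffusion: saline inoculum set by McFarland standard, spread on nutrient agar plates. […] Inhibition zone measured after 24 h at 37 °C; triplicate.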

[9] = system: Streptococcus agalactiae; assay: Antibacterial activity against Streptococcus agalactiae after 48 hrs by agar dilution method; type: functional; in short: as §2
[10] = AUC (0 to infinity) in Sprague-Dawley rat at 15 mg/kg, po; type: ADME, organism-based; set-up: time infinity, dose 15 mg/kg, route oral; settings: plasma; in short: as §1
[11] = Clearance in Sprague-Dawley rat at 5 mg/kg, iv; type: ADME, organism-based; set-up: dose 5 mg/kg, route intravenous; settings: in vivo; in short: as §1
[12] = system: Escherichia coli; assay: Antibacterial activity against Escherichia coli at 160 ug/ml after 24 hrs by Oxford cup assay; type: functional; settings: read-out: IZ; in short: as §4
[13] = Cmax in Sprague-Dawley rat at 5 mg/kg, iv; type: ADME, organism-based; set-up: dose 5 mg/kg, route intravenous; settings: in vivo; in short: as §1
[14] = system: Staphylococcus aureus; assay: Antibacterial activity against methicillin-resistant Staphylococcus aureus at 320 ug/ml after 24 hrs by Oxford cup assay; type: functional; settings: read-out: IZ
In short: (§5)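 Oxford cup diffusion using clinical isolates. Inocula are made in 0.9% saline to a McFarland standard and spread on nutrient agar. […] Inhibition zone diameter is measured after 24 h at 37 °C. Run in triplicate.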

[15] = Clearance in Sprague-Dawley rat at 15 mg/kg, po; type: ADME, organism-based; set-up: dose 15 mg/kg, route oral; settings: in vivo; in short: as §1
[16] = system: Staphylococcus aureus; assay: Antibacterial activity against methicillin-resistant Staphylococcus aureus at 160 ug/ml after 24 hrs by Oxford cup assay; type: functional; settings: read-out: IZ; in short: as §5
[17] = Tmax in Sprague-Dawley rat at 5 mg/kg, iv; type: ADME, organism-based; set-up: dose 5 mg/kg, route intravenous; settings: in vivo; in short: as §1
[18] = Mean residence time in Sprague-Dawley rat at 5 mg/kg, iv; type: ADME, organism-based; set-up: dose 5 mg/kg, route intravenous; settings: in vivo; in short: as §1
[19] = Cmax in Sprague-Dawley rat at 15 mg/kg, po; type: ADME, organism-based; set-up: dose 15 mg/kg, route oral; settings: in vivo; in short: as §1
[20] = system: Streptococcus agalactiae; assay: Antibacterial activity against Streptococcus agalactiae at 320 ug/ml after 24 hrs by Oxford cup assay; type: functional; settings: read-out: IZ; in short: as §4
[21] = system: Staphylococcus epidermidis; assay: Antibacterial activity against methicillin-resistant Staphylococcus epidermidis at 320 ug/ml after 24 hrs by Oxford cup assay; type: functional; settings: read-out: IZ; in short: as §5
[22] = system: Staphylococcus aureus; assay: Antibacterial activity against methicillin-resistant Staphylococcus aureus after 48 hrs by agar dilution method; type: functional; in short: as §3
[23] = system: Staphylococcus epidermidis; assay: Antibacterial activity against methicillin-resistant Staphylococcus epidermidis at 160 ug/ml after 24 hrs by Oxford cup assay; type: functional; settings: read-out: IZ; in short: as §5
[24] = AUC (0 to infinity) in Sprague-Dawley rat at 5 mg/kg, iv; type: ADME, organism-based; set-up: time infinity, dose 5 mg/kg, route intravenous; settings: plasma; in short: as §1
[25] = system: Streptococcus agalactiae; assay: Antibacterial activity against Streptococcus agalactiae at 160 ug/ml after 24 hrs by Oxford cup assay; type: functional; settings: read-out: IZ; in short: as §4
[26] = Tmax in Sprague-Dawley rat at 15 mg/kg, po; type: ADME, organism-based; set-up: dose 15 mg/kg, route oral; settings: in vivo; in short: as §1
[27] = Oral bioavailability in Sprague-Dawley rat at 15 mg/kg; type: ADME, organism-based; settings: in vivo; in short: as §1
[28] = Oral bioavailability in duck; type: ADME, organism-based; settings: anas platyrhynchos, in vivo
[29] = Oral bioavailability in chicken; type: ADME, organism-based, Gallus gallus; settings: in vivo

Row | SMILES | MRT [1] [h] | half-life [2] [h] | MIC [3] [µg/mL] | MIC [4] [µg/mL] | Vdss [5] [L/kg] | Vd [6] [L/kg] | half-life [7] [h] | zone of inhibition at 320 µg/mL [8] [mm] | MIC [9] [µg/mL] | AUC(0-inf) [10] [ng·h/mL] | clearance [11] [mL/min/kg] | zone of inhibition at 160 µg/mL [12] [mm] | Cmax [13] [ng/mL] | zone of inhibition at 320 µg/mL [14] [mm] | zone of inhibition at 160 µg/mL [16] [mm] | zone of inhibition at 320 µg/mL [20] [mm] | zone of inhibition at 320 µg/mL [21] [mm] | MIC [22] [µg/mL] | zone of inhibition at 160 µg/mL [23] [mm] | zone of inhibition at 160 µg/mL [25] [mm] | also measured
1 | C=C[C@]1(C)C[C@@H](OC(=O)CSc2nnc(N)s2)[C@]2(C)[C@H](C)CC[C@]3(CCC(=O)[C@H]32)[C@@H](C)[C@@H]1O | 8.42 | 3.4 | 8 (≈ 16.2 µM) | 1 (≈ 2.03 µM) | 5.14 | 0.92 | 6.07 | 14.3 | 0.25 (≈ 0.506 µM) | 24600 | 5.41 | 12.4 | 13600 | 15.6 | 13 | 17.3 | 15.2 | 0.5 (≈ 1.01 µM) | 12.8 | 15 | CL/F [15]: 10.2 mL/min/kg; Tmax [17]: 4.8 min; MRT [18]: 2.84 h; Cmax [19]: 3070 ng/mL; AUC(0-inf) [24]: 15400 ng·h/mL; Tmax [26]: 0.75 h; bioavailability [27]: 35.8%
2 | C=C[C@]1(C)C[C@@H](OC(=O)CSc2nnc(NC(=O)CN3CCCCC3)s2)[C@]2(C)[C@H](C)CC[C@]3(CCC(=O)[C@H]32)[C@@H](C)[C@@H]1O | 7.91 | 3.89 | 16 (≈ 25.9 µM) | 1 (≈ 1.62 µM) | 4.91 | 1.02 | 5.98 | 13.3 | 0.5 (≈ 0.808 µM) | 24100 | 5.9 | 11.7 | 11300 | 18.8 | 13.8 | 17.7 | 17.4 | 0.5 (≈ 0.808 µM) | 14.5 | 13.5 | CL/F [15]: 10.4 mL/min/kg; Tmax [17]: 4.8 min; MRT [18]: 2.88 h; Cmax [19]: 4650 ng/mL; AUC(0-inf) [24]: 14100 ng·h/mL; Tmax [26]: 0.75 h; bioavailability [27]: 39.7%
3 | C=C[C@]1(C)C[C@@H](OC(=O)CSCCN(CC)CC)[C@]2(C)[C@H](C)CC[C@]3(CCC(=O)[C@H]32)[C@@H](C)[C@@H]1O [TIAMULIN] |  |  | 16 (≈ 32.4 µM) | 2 (≈ 4.05 µM) |  |  |  | 15.8 | 0.5 (≈ 1.01 µM) |  |  | 13.6 |  | 17.2 | 16.9 | 16.1 | 15.6 | 0.5 (≈ 1.01 µM) | 13.9 | 14.6 | 
4 | C=C[C@]1(C)C[C@@H](OC(=O)CSC(C)(C)CNC(=O)[C@H](N)C(C)C)[C@]2(C)[C@H](C)CC[C@]3(CCC(=O)[C@H]32)[C@@H](C)[C@@H]1O [VALNEMULIN] |  |  |  |  |  |  |  |  |  |  |  |  |  |  |  |  |  |  |  |  | bioavailability [28]: 36.7%; bioavailability [29]: 74%
